In brackets after ≈: the same amount, converted by molar mass.
Assays:
Klebsiella pneumoniae [1] = assay: Antibacterial activity against extended-spectrum beta-lactamase harboring Klebsiella pneumoniae ATCC 700603 after 18 to 24 hrs by two-fold serial dilution method; assay type: functional
In short: (§1)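 Agar two-fold serial dilution in Mueller-Hinton agar. Strains came from the Chinese Center for Disease Control and Prevention. Compounds were dissolved in 0.1 N NaOH and water, then diluted in melted agar to final levels stepping down from 128. Plates were inoculated with bacterial cfu and incubated at 35 C for 18–24 h. MIC is the lowest concentration giving 90% growth inhibition.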

Escherichia coli [2] = assay: Antibacterial activity against extended-spectrum beta-lactamase harboring Escherichia coli ATCC 35218 after 18 to 24 hrs by two-fold serial dilution method; assay type: functional; in short: as §1
Enterococcus faecalis [3] = assay: Antibacterial activity against Enterococcus faecalis ATCC 29212 after 18 to 24 hrs by two-fold serial dilution method; assay type: functional
In short: (§2)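 Agar two-fold dilution MIC. Compounds were dissolved in 0.1 N NaOH and water, then serially diluted in melted Mueller-Hinton agar, with top concentrations starting at 128. Plates were inoculated at about 10 cfu and incubated at 35 °C for 18–24 h. MIC was taken as the lowest concentration giving 90% inhibition of growth.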

[4] = tested on: Mycobacterium tuberculosis; assay: Antimycobacterial activity against Mycobacterium tuberculosis H37Rv after 7 days; assay type: functional; details: 168 h
In short: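 Rapid direct susceptibility test in 48-well plates. Two-fold dilutions of compound from DMSO stocks were mixed with an equal volume of bacterial suspension. Medium-only wells served as growth controls and water-only wells as no-growth controls. Plates were sealed and held at 37 C in a humid box, and controls were checked at 3 days. MIC (90% growth inhibition) was read visually by high-magnification observation of the cells and re-read at 7 days.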

[5] = Cytotoxicity against African green monkey Vero cells assessed as reduction in cell viability after 72 hrs by MTT assay; assay type: cell-based; details: chlorocebus sabaeus
In short: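 VERO cells were kept in MEM with Earle's salts and 10% FBS at 37 °C, 5% CO2. They were seeded in 96-well plates and allowed to recover for 24 h. Cells were then exposed to compounds in DMSO over a series from 1000 down to 4 for 72 h. Viability was read by MTT, and CC50 was calculated by Bliss analysis.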

Morganella morganii = assay: Antibacterial activity against Morganella morganii ATCC 25830 after 18 to 24 hrs by two-fold serial dilution method; assay type: functional; in short: as §2
Enterococcus faecium [6] = assay: Antibacterial activity against Enterococcus faecium ATCC 700221 after 18 to 24 hrs by two-fold serial dilution method; assay type: functional; in short: as §2
Enterococcus faecalis [7] = assay: Antibacterial activity against Enterococcus faecalis ATCC 51299 after 18 to 24 hrs by two-fold serial dilution method; assay type: functional; in short: as §2
Pseudomonas aeruginosa = assay: Antibacterial activity against Pseudomonas aeruginosa ATCC 27853 after 18 to 24 hrs by two-fold serial dilution method; assay type: functional; in short: as §2
Enterococcus faecium [8] = assay: Antibacterial activity against Enterococcus faecium 13-7 after 18 to 24 hrs by two-fold serial dilution method; assay type: functional; in short: as §2
[9] = tested on: Staphylococcus epidermidis; assay: Antibacterial activity against methicillin-sensitive Staphylococcus epidermidis ATCC 12228 after 18 to 24 hrs by two-fold serial dilution method; assay type: functional; in short: as §2
Klebsiella aerogenes = assay: Antibacterial activity against Enterobacter aerogenes ATCC 13048 after 18 to 24 hrs by two-fold serial dilution method; assay type: functional; in short: as §2
Proteus vulgaris = assay: Antibacterial activity against Proteus vulgaris ATCC 29905 after 18 to 24 hrs by two-fold serial dilution method; assay type: functional; in short: as §2
[10] = tested on: Staphylococcus epidermidis; assay: Antibacterial activity against methicillin-resistant Staphylococcus epidermidis 13-3 after 18 to 24 hrs by two-fold serial dilution method; assay type: functional; in short: as §1
Klebsiella pneumoniae [11] = assay: Antibacterial activity against extended-spectrum beta-lactamase deficient Klebsiella pneumoniae 15-2 after 18 to 24 hrs by two-fold serial dilution method; assay type: functional; in short: as §2
Proteus mirabilis = assay: Antibacterial activity against Proteus mirabilis 13-1 after 18 to 24 hrs by two-fold serial dilution method; assay type: functional; in short: as §2
Staphylococcus aureus [12] = assay: Antibacterial activity against methicillin-resistant Staphylococcus aureus ATCC 33591 after 18 to 24 hrs by two-fold serial dilution method; assay type: functional; in short: as §1
Enterobacter cloacae = assay: Antibacterial activity against Enterobacter cloacae ATCC 43560 after 18 to 24 hrs by two-fold serial dilution method; assay type: functional
[13] = tested on: Stenotrophomonas maltophilia; assay: Antibacterial activity against Stenotrophomonas maltophilia ATCC 13636 after 18 to 24 hrs by two-fold serial dilution method; assay type: functional; in short: as §2
Citrobacter freundii = assay: Antibacterial activity against extended-spectrum beta-lactamase harboring Citrobacter freundii ATCC 43864 after 18 to 24 hrs by two-fold serial dilution method; assay type: functional; in short: as §1
[14] = tested on: Acinetobacter calcoaceticus; assay: Antibacterial activity against Acinetobacter calcoaceticus ATCC 19606 after 18 to 24 hrs by two-fold serial dilution method; assay type: functional; in short: as §2
Staphylococcus aureus [15] = assay: Antibacterial activity against methicillin-sensitive Staphylococcus aureus ATCC 29213 after 18 to 24 hrs by two-fold serial dilution method; assay type: functional; in short: as §1
Serratia marcescens = assay: Antibacterial activity against Serratia marcescens ATCC 21074 after 18 to 24 hrs by two-fold serial dilution method; assay type: functional; in short: as §2
Escherichia coli [16] = assay: Antibacterial activity against extended-spectrum beta-lactamase deficient Escherichia coli ATCC 25922 after 18 to 24 hrs by two-fold serial dilution method; assay type: functional; in short: as §2
Providencia rettgeri = assay: Antibacterial activity against Providencia rettgeri ATCC 31052 after 18 to 24 hrs by two-fold serial dilution method; assay type: functional; in short: as §2
[17] = Cmax in ICR mouse at 50 mg/kg, po administered as single dose by HPLC analysis; assay type: ADME, organism-based; set-up: dose 50 mg/kg, route oral; details: in vivo
In short: (§3)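 Mice (3 per group), fasted overnight, given a single oral dose of 50 mg/kg as a suspension in 0.5% CMC. Jugular vein blood taken at 0.25, 0.5, 1, 2, 4, 6, 8 and 24 h. Serum proteins precipitated with acetonitrile and centrifuged; the dried supernatant was redissolved in acetonitrile for HPLC. PK parameters were derived directly from the concentration–time data.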

[18] = Tmax in ICR mouse at 50 mg/kg, po administered as single dose by HPLC analysis; assay type: ADME, organism-based; details: in vivo; in short: as §3
[19] = AUC (0 to infinity) in ICR mouse at 50 mg/kg, po administered as single dose by HPLC analysis; assay type: ADME, organism-based; set-up: dose 50 mg/kg, route oral, time infinity; details: in vivo; in short: as §3

SMILES | MIC90 (Klebsiella pneumoniae [1]) [µg/mL] | MIC90 (Escherichia coli [2]) [µg/mL] | MIC90 (Enterococcus faecalis [3]) [µg/mL] | MIC90 [4] [µg/mL] | CC50 at 72 h [5] [µg/mL] | MIC90 (Morganella morganii) [µg/mL] | MIC90 (Enterococcus faecium [6]) [µg/mL] | MIC90 (Enterococcus faecalis [7]) [µg/mL] | MIC90 (Pseudomonas aeruginosa) [µg/mL] | MIC90 (Enterococcus faecium [8]) [µg/mL] | MIC90 [9] [µg/mL] | MIC90 (Klebsiella aerogenes) [µg/mL] | MIC90 (Proteus vulgaris) [µg/mL] | MIC90 [10] [µg/mL] | MIC90 (Klebsiella pneumoniae [11]) [µg/mL] | MIC90 (Proteus mirabilis) [µg/mL] | MIC90 (Staphylococcus aureus [12]) [µg/mL] | MIC90 [13] [µg/mL] | MIC90 (Citrobacter freundii) [µg/mL] | MIC90 [14] [µg/mL] | also measured
CO/N=C1\C(=O)N(CCCN2CCN(c3cc4c(cc3F)c(=O)c(C(=O)OCCCN3C(=O)/C(=N/OC)c5cc(C)ccc53)cn4C3CC3)CC2)c2ccc(C)cc21 | 32 (≈ 40.4 µM) | 16 (≈ 20.2 µM) | 32 (≈ 40.4 µM) | 25 (≈ 31.6 µM) | 16 (≈ 20.2 µM) | 64 (≈ 80.8 µM) | 128 (≈ 162 µM) | 128 (≈ 162 µM) | 32 (≈ 40.4 µM) | > 128 | 16 (≈ 20.2 µM) | 32 (≈ 40.4 µM) | 32 (≈ 40.4 µM) | 64 (≈ 80.8 µM) | 16 (≈ 20.2 µM) | 64 (≈ 80.8 µM) | 32 (≈ 40.4 µM) | 64 (≈ 80.8 µM) | 32 (≈ 40.4 µM) | 64 (≈ 80.8 µM) | MIC90 (Enterobacter cloacae): 16 µg/mL (≈ 20.2 µM); MIC90 (Staphylococcus aureus [15]): 32 µg/mL (≈ 40.4 µM); MIC90 (Serratia marcescens): 32 µg/mL (≈ 40.4 µM); MIC90 (Escherichia coli [16]): 8 µg/mL (≈ 10.1 µM); MIC90 (Providencia rettgeri): 32 µg/mL (≈ 40.4 µM)
CCO/N=C1\C(=O)N(CCCN2CCN(c3cc4c(cc3F)c(=O)c(C(=O)OCCCN3C(=O)/C(=N/OCC)c5cc(C)ccc53)cn4C3CC3)CC2)c2ccc(C)cc21 | 128 (≈ 156 µM) | 16 (≈ 19.5 µM) | 64 (≈ 78.1 µM) | 50 (≈ 61 µM) | 64 (≈ 78.1 µM) | 32 (≈ 39 µM) | 128 (≈ 156 µM) | 128 (≈ 156 µM) | 128 (≈ 156 µM) | > 128 | 32 (≈ 39 µM) | 64 (≈ 78.1 µM) | 64 (≈ 78.1 µM) | 64 (≈ 78.1 µM) | 32 (≈ 39 µM) | 64 (≈ 78.1 µM) | 128 (≈ 156 µM) | 128 (≈ 156 µM) | 64 (≈ 78.1 µM) | 64 (≈ 78.1 µM) | MIC90 (Enterobacter cloacae): 128 µg/mL (≈ 156 µM); MIC90 (Staphylococcus aureus [15]): 64 µg/mL (≈ 78.1 µM); MIC90 (Serratia marcescens): 64 µg/mL (≈ 78.1 µM); MIC90 (Escherichia coli [16]): 16 µg/mL (≈ 19.5 µM); MIC90 (Providencia rettgeri): 64 µg/mL (≈ 78.1 µM)
O=C(O)c1cn(C2CC2)c2cc(N3CCNCC3)c(F)cc2c1=O [CIPROFLOXACIN] | 0.5 (≈ 1.51 µM) | ≤ 0.03 | 0.5 (≈ 1.51 µM) | 0.78 (≈ 2.35 µM) | 128 (≈ 386 µM) | ≤ 0.03 | 8 (≈ 24.1 µM) | 0.5 (≈ 1.51 µM) | 0.25 (≈ 0.754 µM) | 128 (≈ 386 µM) | 0.125 (≈ 0.377 µM) | ≤ 0.03 | ≤ 0.03 | 64 (≈ 193 µM) | ≤ 0.03 | ≤ 0.03 | 0.5 (≈ 1.51 µM) | 2 (≈ 6.04 µM) | ≤ 0.03 | 0.5 (≈ 1.51 µM) | Cmax [17]: 3130 ng/mL; Tmax [18]: 1.8 h; AUC(0-inf) [19]: 17800 ng·h/mL; MIC90 (Staphylococcus aureus [15]): 0.25 µg/mL (≈ 0.754 µM); MIC90 (Serratia marcescens): 0.06 µg/mL (≈ 0.181 µM); MIC90 (Escherichia coli [16]): ≤ 0.03 µg/mL; MIC90 (Providencia rettgeri): ≤ 0.03 µg/mL

From ChEMBL document CHEMBL4270565, “Design, synthesis and antimicrobial evaluation of propylene-tethered ciprofloxacin-isatin hybrids” (Eur J Med Chem, 2018)
